Laboratory results reported in ChEMBL document CHEMBL4152290, “1H-Benzo[d]imidazoles and 3,4-dihydroquinazolin-4-ones: Design, synthesis and antitubercular activity” (Eur J Med Chem, 2018).
Converted amounts (≈) assume the structure as drawn.

Tests used:
[1] = Stability of the compound in PBS containing 10% DMSO at 25 degC measured after 6 hrs by HPLC analysis; type: physicochemical; conditions: buffer
Danio rerio [2] = species: Danio rerio; assay: Cardiotoxicity in Zebrafish AB embryos assessed as heart beat rate at 20 uM measured at 5 days post fertilization by stereomicroscopic method (reference value: 148.1 to 158.2 bpm); type: organism-based; conditions: in vivo, 120 h
Danio rerio [3] = species: Danio rerio; assay: Cardiotoxicity in Zebrafish AB embryos assessed as heart beat rate at 15 uM measured at 5 days post fertilization by stereomicroscopic method (reference value: 148.1 to 158.2 bpm); type: organism-based; conditions: in vivo, 120 h
[4] = Selectivity index, ratio of cytotoxic concentration for human HepG2 cells by MTT assay to MIC for Mycobacterium tuberculosis H37Rv ATCC 27294; type: toxicity; conditions: read-out: Selectivity Index
[5] = Cytotoxicity against African green monkey Vero assessed as cell viability at 10 ug/ml after 72 hrs by MTT assay (reference value: 100%); type: cell-based; conditions: chlorocebus sabaeus, Vero cells; read-out: Activity
Summary of the method: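 Cells were grown in DMEM with 10% heat-inactivated FBS and penicillin-streptomycin, seeded at 2×10^3/well (HepG2, HaCat) or 1×10^3/well (Vero), then left 24 h. Compound was applied at 10 µg/mL final (2% DMSO) for 72 h at 37 °C, 5% CO2. MTT 1 mg/mL was added for 3 h, formazan dissolved in DMSO, and A595 read. Viability is expressed relative to 2% DMSO wells; mean ± SEM, triplicates, three independent experiments.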

[6] = Selectivity index, ratio of cytotoxic concentration for human HaCaT cells by neutral red uptake assay to MIC for Mycobacterium tuberculosis H37Rv ATCC 27294; type: toxicity; conditions: read-out: Selectivity Index
Danio rerio [7] = species: Danio rerio; assay: Induction of neurological impairment in Zebrafish AB embryos assessed as alteration in locomotor activity by measuring swimming activity at 3 to 20 uM measured at 5 days post fertilization; type: organism-based; conditions: in vivo, 120 h
Summary of the method: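 Larvae were exposed from 2 hpf in fish water with 1% DMSO. At 5 dpf each larva was placed singly in a well of water or treatment solution. After 1 min acclimation, it was video-tracked for 5 min at 15 positions/s, and distance travelled was scored.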

[8] = Stability of the compound in PBS containing 10% DMSO at 25 degC measured after 24 hrs by HPLC analysis; type: physicochemical; conditions: buffer
[9] = Cytotoxicity against African green monkey Vero assessed as cell viability at 10 ug/ml after 72 hrs by neutral red uptake assay (reference value: 100%); type: cell-based; conditions: chlorocebus sabaeus, Vero cells; read-out: Activity
Summary of the method: (§1)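 Seeding was 2×10^3/well for HepG2 and HaCat and 1×10^3/well for Vero. After 24 h, cells received 10 µg/mL final (2% DMSO) for 72 h at 37 °C, 5% CO2. They were washed with PBS, given neutral red 25 µg/mL in serum-free medium for 3 h, washed, and extracted 30 min with acetic acid/EtOH/water 1:50:49. A540 was read. Viability is relative to 2% DMSO controls; mean ± SEM, three experiments in triplicate.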

[10] = Stability of the compound in PBS containing 10% DMSO at 37 degC measured after 6 hrs by HPLC analysis; type: physicochemical; conditions: read-out: Stability
Danio rerio [11] = species: Danio rerio; assay: Toxicity in Zebrafish AB embryos assessed as morphological alteration by measuring effect on body length of larvae at 3 to 20 uM measured at 2 to 5 days post fertilization by stereomicroscopic method; type: organism-based; conditions: in vivo
Summary of the method: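 AB embryos are treated from 2 hpf to 5 dpf at 3.0, 15.0 and 20.0 µM in fish water with 1% DMSO, at 28 °C. Controls are fish water and 1% DMSO. Larvae are photographed under a stereomicroscope (3×) at 2 and 5 dpf, n = 30. Body length (µm), ocular distance (µm) and eye surface area (µm²) are measured from the images.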

[12] = Stability of the compound in PBS containing 10% DMSO at 25 degC measured after 48 hrs by HPLC analysis; type: physicochemical; conditions: buffer
[13] = Stability of the compound in PBS containing 10% DMSO at 37 degC measured after 9 hrs by HPLC analysis; type: physicochemical; conditions: buffer, 9 h
[14] = Stability of the compound in PBS containing 10% DMSO at 37 degC measured after 3 hrs by HPLC analysis; type: physicochemical; conditions: read-out: Stability
Danio rerio [15] = species: Danio rerio; assay: Cardiotoxicity in Zebrafish AB embryos assessed as heart beat rate at 20 uM measured at 2 days post fertilization by stereomicroscopic method (reference value: 128.7 to 146.3 bpm); type: organism-based; conditions: in vivo, 48 h
[16] = Selectivity index, ratio of cytotoxic concentration for African green monkey Vero cells by MTT assay to MIC for Mycobacterium tuberculosis H37Rv ATCC 27294; type: toxicity; conditions: read-out: Selectivity Index
Danio rerio [17] = species: Danio rerio; assay: Cardiotoxicity in Zebrafish AB embryos assessed as heart beat rate at 3 uM measured at 2 days post fertilization by stereomicroscopic method (reference value: 128.7 to 146.3 bpm); type: organism-based; conditions: in vivo, 48 h
[18] = system: Mycobacterium tuberculosis; assay: Antitubercular activity against Mycobacterium tuberculosis H37Rv ATCC 27294 after 7 days by resazurin dye based assay; type: functional; conditions: H37Rv ATCC 27294, 168 h
Summary of the method: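 Resazurin microtiter MIC in 7H9 with 10% ADC. Two-fold dilutions from 1 mg/mL DMSO stocks span 25.0–0.05, 10.0–0.02 or 0.02–0.0004 µg/mL, with 2.5% DMSO final. Inoculum is bead-declumped culture grown in 7H9/10% OADC/0.05% Tween 80, diluted to OD600 0.006. Plates run 7 days at 37 °C, then 0.01% resazurin for 48 h. MIC is the lowest concentration preventing the blue-to-pink change. Three independent tests.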

[19] = Stability of the compound in PBS containing 10% DMSO at 25 degC measured after 3 hrs by HPLC analysis; type: physicochemical; conditions: buffer
[20] = Stability of the compound in PBS containing 10% DMSO at 25 degC measured immediately by HPLC analysis; type: physicochemical; conditions: read-out: Stability
[21] = Stability of the compound in PBS containing 10% DMSO at 37 degC measured immediately by HPLC analysis; type: physicochemical; conditions: read-out: Stability
[22] = Stability of the compound in PBS containing 10% DMSO at 25 degC measured after 9 hrs by HPLC analysis; type: physicochemical; conditions: buffer
Danio rerio [23] = species: Danio rerio; assay: Toxicity in Zebrafish AB embryos assessed as effect on larval survival rate at 3 to 20 uM; type: organism-based; conditions: in vivo
Summary of the method: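 Wild-type AB zebrafish embryos are exposed from 2 hpf to 5 dpf at 3.0, 15.0 and 20.0 µM in fish water with 1% DMSO, at 28 °C on a 14/10 h light-dark cycle. Controls are fish water alone and 1% DMSO. Survival and hatching are checked daily under a stereomicroscope.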

[24] = Selectivity index, ratio of cytotoxic concentration for human HepG2 cells by neutral red uptake assay to MIC for Mycobacterium tuberculosis H37Rv ATCC 27294; type: toxicity; conditions: read-out: Selectivity Index
[25] = Selectivity index, ratio of cytotoxic concentration for human HaCaT cells by MTT assay to MIC for Mycobacterium tuberculosis H37Rv ATCC 27294; type: toxicity; conditions: read-out: Selectivity Index
[26] = Stability of the compound in PBS containing 10% DMSO at 37 degC measured after 12 hrs by HPLC analysis; type: physicochemical; conditions: read-out: Stability
[27] = Stability of the compound in PBS containing 10% DMSO at 25 degC measured after 12 hrs by HPLC analysis; type: physicochemical; conditions: buffer
[28] = Cytotoxicity against human HepG2 cells assessed as cell viability at 10 ug/ml after 72 hrs by neutral red uptake assay (reference value: 100%); type: cell-based; conditions: read-out: Activity; summary of the method: as §1

O=C(CSc1nc2ccccc2c(=O)[nH]1)NC1CCCCC1
Stability [1]: 100% | Activity (Danio rerio [2]): 158.4 bpm | Activity (Danio rerio [3]): 163 bpm | selectivity ratio [4]: ≤ 32 | viability at 72 h, 10 ug/ml [5]: 90% | selectivity ratio [6]: ≤ 32 | Activity (Danio rerio [7]): Non-Toxic | Stability [8]: 109% | viability at 72 h, 10 ug/ml [9]: 92% | remaining at 6 h [10]: 111% | Activity (Danio rerio [11]): Non-Toxic | Stability [12]: 126% | Stability [13]: 123% | remaining at 3 h [14]: 109% | Activity (Danio rerio [15]): 155.7 bpm | selectivity ratio [16]: ≤ 32 | Activity (Danio rerio [17]): 149.5 bpm | MIC [18]: 0.97 µM (≈ 0.308 µg/mL) | Stability [19]: 108% | remaining at 0 h [20]: 100% | remaining at 0 h [21]: 100% | Stability [22]: 118% | Activity (Danio rerio [23]): Non-Toxic | selectivity ratio [24]: ≤ 32 | selectivity ratio [25]: ≤ 32 | remaining at 12 h [26]: 120% | Stability [27]: 101% | viability at 72 h, 10 ug/ml [28]: 95%
